Shown are actives, neighbours in structure and some others; about 1.3% of the full set was active somewhere.
FAS TE block: blocks the thioesterase domain of human fatty acid synthase; P49327; recombinant FAS-TE, OMFH fluorogenic substrate, fluorescence endpoint; inhibition, % at 15 µM; hit rate 0.67% among 360,000; AID 602261;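 active = compounds whose normalised, plate-corrected inhibition of enzyme fluorescence in the single-dose primary screen is 50% or more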
DAGLB inhibitor: diacylglycerol lipase beta (human) inhibition; Q8NCG7; HEK293T DAGLB membrane lysate, EnzChek fluorogenic substrate; inhibition, % at 5.17 µM; hit rate 0.059% among 340,000; AID 504411; in the data active = inhibition above about 34%
SKN-1 inh: inhibitors of C. elegans SKN-1. hit rate 0.49% among 360,000. inhibition, % at 21.8 µM. C. elegans VP596 Pgst-4::GFP/RFP ratio, acrylamide-induced, 24 h;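 active = interference check ratio from 0.5 to 1.5 plus GFP to RFP signal ratio inhibition reaching or exceeding a fixed threshold, cut at about 30% in these data, passing the limit was not always enough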
iPSC survival up: enhancers of human iPSC single-cell survival; hiPSC single-cell survival, ATPlite luminescence; 100% = ROCK inhibitor wells, 0% = DMSO; survival enhancement, % at 20 µM; hit rate 0.044% among 360,000; in the data active = survival enhancement above about 18%;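 note: cells exposed to compounds for 16 hours before the ATP read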
MT1-MMP act inh: blocks activation of human MT1-MMP; HT1080 RFP-PRO-GFP cells, GFP/RFP ratio fluorescence, overnight; percent of plate control window, DMSO zero; hit rate 0.061% among 360,000; AID 651647; GFP/RFP ratio change, % at 20 µM; P50281;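 active = GFP/RFP ratio change of at least 30% with cell ATP level not reduced by more than half and red fluorescence within 50% of control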
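Material: RFP-PRO-GFP reporter HT1080 cells. Dosing: single-point 20 µM compound, 1% DMSO. Controls: DMSO and RFP-L50D-GFP cell wells. Timing: cells overnight before dosing, compound overnight, 37 °C, 5% CO2. Measure: GFP/RFP fluorescence ratio.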
Numbers stand for hits.

Screening Brc1cc(Br)c2nc(-c3cccs3)ccc2c1 returned FAS TE block inactive, DAGLB inhibitor inactive, SKN-1 inh 58, iPSC survival up inactive and MT1-MMP act inh inactive.
For O=C(NCc1ccc2c(c1)OCO2)c1cccc(N2CCCC2=O)c1 the results were FAS TE block inactive, DAGLB inhibitor inactive, SKN-1 inh 43, iPSC survival up inactive and MT1-MMP act inh inactive.
For C[C@@H]1CN([C@@H](C)CO)C(=O)c2cc(Br)cnc2O[C@H]1CN(C)C(=O)C1CC1 the results were FAS TE block inactive, DAGLB inhibitor inactive, SKN-1 inh inactive, iPSC survival up 20 and MT1-MMP act inh inactive.
For Cc1ccc(CCNC(=O)c2coc3nc4ccccc4nc23)cc1 the results were FAS TE block inactive, DAGLB inhibitor inactive, SKN-1 inh 37, iPSC survival up inactive and MT1-MMP act inh inactive.
Screening CC(OC(=O)c1ccc(S(C)(=O)=O)c([N+](=O)[O-])c1)C(=O)NC1C2CC3CC(C2)CC1C3 (centres undefined) returned FAS TE block inactive, SKN-1 inh inactive, iPSC survival up 24.5 and MT1-MMP act inh inactive.
For Cc1c(C)n(Cc2ccc(F)cc2)c2ccc(C(=O)N3CCN(c4ccccn4)CC3)cc12 the results were FAS TE block inactive, DAGLB inhibitor inactive, SKN-1 inh 58.7, iPSC survival up inactive and MT1-MMP act inh inactive.
Screening COCC(=O)Nc1cc([N+](=O)[O-])ccc1OC returned FAS TE block inactive, DAGLB inhibitor inactive, SKN-1 inh inactive, iPSC survival up inactive and MT1-MMP act inh inactive.
CC12CCC(C(=O)N(c3ccc(Cl)cc3)C1=O)C2(C)C (centres undefined) was read as FAS TE block inactive, DAGLB inhibitor inactive, SKN-1 inh inactive, iPSC survival up inactive and MT1-MMP act inh inactive.
`CCn1c(C)c(C)c2cc(C(=O)N3CCCC3)ccc21` gave FAS TE block inactive, DAGLB inhibitor inactive, SKN-1 inh inactive, iPSC survival up inactive and MT1-MMP act inh inactive.
Screening O=C(C[C@H]1CC[C@H]2[C@@H](COC[C@@H](O)CN2S(=O)(=O)c2ccccc2)O1)N[C@@H]1CCN(Cc2ccccc2)C1 returned SKN-1 inh inactive and MT1-MMP act inh inactive.
For CCC1CCCCN1CCN1C(=O)C2C(C(=O)Nc3ccc(OC)cc3)C3C=CC2(O3)C1C(=O)NC1CCCCC1 (centres undefined) the results were FAS TE block inactive, DAGLB inhibitor inactive, SKN-1 inh 37, iPSC survival up inactive and MT1-MMP act inh inactive.
`Cc1cc(NC(=O)C(C)SCC(=O)OC(C)C(=O)Nc2ccccc2C)no1` (centres undefined) gave FAS TE block inactive, DAGLB inhibitor inactive, SKN-1 inh inactive, iPSC survival up inactive and MT1-MMP act inh inactive.
O=[N+]([O-])c1ccccc1S(=O)(=O)N1CCN(S(=O)(=O)c2ccc3c(c2)OCCO3)CC1 was read as FAS TE block 53, DAGLB inhibitor inactive, SKN-1 inh inactive, iPSC survival up inactive and MT1-MMP act inh inactive.
`O=C1CN(C(=O)c2ccccc2Br)C(c2ccc(F)cc2)c2cc(F)ccc2N1` (centres undefined) gave FAS TE block inactive, DAGLB inhibitor inactive, SKN-1 inh inactive, iPSC survival up inactive and MT1-MMP act inh inactive.
Cc1ccc(NC(=O)C(=O)c2ccc(C)cc2)cc1 was read as FAS TE block inactive, DAGLB inhibitor inactive, SKN-1 inh 37.1, iPSC survival up inactive and MT1-MMP act inh inactive.
Screening CCc1nc(SCC(=O)Nc2nc3c(s2)CCCC3)c2ccccc2n1 returned FAS TE block inactive, DAGLB inhibitor inactive, SKN-1 inh inactive, iPSC survival up inactive and MT1-MMP act inh inactive.
`COC(=O)C1=C(C(=O)OC)[C@]2([C@@H]3CC=CCN[C@@H](Cc4ccccc4)C(=O)N3Cc3ccccc3)C=C[C@H]1O2` gave FAS TE block inactive, DAGLB inhibitor inactive, SKN-1 inh inactive, iPSC survival up inactive and MT1-MMP act inh inactive.
`Cc1cc(C(O)c2ncc(-c3ccccc3C)[nH]2)ccc1F` (centres undefined) gave FAS TE block inactive, SKN-1 inh inactive, iPSC survival up inactive and MT1-MMP act inh inactive.
`CCOC(=O)c1c(-c2ccc(OC)cc2)oc2c1C(OC(C)=O)CCC2` (centres undefined) gave FAS TE block inactive, SKN-1 inh inactive, iPSC survival up inactive and MT1-MMP act inh inactive.
CCC(C)N(C(=O)COC(=O)c1cc([N+](=O)[O-])ccc1N1CCOCC1)C1CCS(=O)(=O)C1 (centres undefined) was read as FAS TE block inactive, DAGLB inhibitor inactive, SKN-1 inh inactive, iPSC survival up inactive and MT1-MMP act inh inactive.

High-throughput results: PubChem BioAssay, several laboratories
